Measured values published in ChEMBL document CHEMBL1156122, “Protein tyrosine phosphatase 1B inhibitors isolated from Morus bombycis” (Bioorg Med Chem Lett, 2009).

Legend:
[1] = substrate: CC(C)=CCC/C(C)=C/Cc1c(O)ccc2cc(-c3cc(O)cc(O)c3CC=C(C)C)oc12; assay: (§1) Activity at human recombinant PTP1B
Procedure, shortened: (§2)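 Recombinant human PTP1B (0.1 μg) incubated with 2 mM p-NPP in 50 mM citrate pH 6.0, 0.1 M NaCl, 1 mM EDTA, 1 mM DTT, with or without inhibitor. Incubation 37 °C for 30 min, stopped with 10 M NaOH. p-Nitrophenol read by absorbance at 405 nm, corrected for nonenzymatic p-NPP hydrolysis without enzyme. Values are mean ± SD of triplicates.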

[2] = substrate: CC(C)=CCC/C(C)=C\CC/C(C)=C\Cc1c(O)cc(O)cc1-c1cc2ccc(O)cc2o1; assay: as §1; procedure, shortened: as §2
[3] = substrate: CC(C)=CCc1c(O)cc(C(=O)[C@H]2[C@@H](c3c(O)ccc(C(=O)/C=C/c4ccc(O)cc4)c3O)C=C(C)C[C@@H]2c2ccc(O)cc2O)cc1O; assay: as §1; procedure, shortened: as §2
[4] = substrate: CC(C)=CCC/C(C)=C/Cc1c(O)cc(O)cc1-c1cc2ccc(O)cc2o1; assay: as §1; procedure, shortened: as §2
[5] = substrate: CC(C)=CCc1c(O)cc(C(=O)[C@H]2[C@@H](c3c(O)ccc(C(=O)/C=C/c4ccc(O)cc4)c3O)C=C(C)C[C@@H]2c2ccc(O)cc2)cc1O; assay: as §1; procedure, shortened: as §2
[6] = substrate: CC(C)=CCc1c(O)cc(C(=O)[C@H]2[C@@H](c3c(O)ccc(C(=O)/C=C/c4ccc(O)cc4O)c3O)C=C(C)C[C@@H]2c2ccc(O)cc2O)cc1O; assay: as §1; procedure, shortened: as §2

B1: Tyrosine-protein phosphatase non-receptor type 1 (Homo sapiens), P18031 (protein)
chain: MEMEKEFEQIDKSGSWAAIYQDIRHEASDFPCRVAKLPKNKNRNRYRDVSPFDHSRIKLHQEDNDYINASLIKMEEAQRSYILTQGPLPNTCGHFWEMVWEQKSRGVVMLNRVMEKGSLKCAQYWPQKEEKEMIFEDTNLKLTLISEDIKSYYTVRQLELENLTTQETREILHFHYTTWPDFGVPESPASFLNFLFKVRESGSLSPEHGPVVVHCSAGIGRSGTFCLADTCLLLMDKRKDPSSVDIKKVLLEMRKFRMGLIQTADQLRFSYLAVIEGAKFIMGDSSVQDQWKELSHEDLEPPPEHIPPPPRPPKRILEPHNGKCREFFPNHQWVKEETQEDKDCPIKEEKGSPLNAAPYGIESMSQDTEVRSRVVGGSLRGAQAASPAKGEPSLPEKDEDHALSYWKPFLVNMCVATVLTAGAYLCYRFLFNSNT
Km [1]: 2080 µM | Vmax [1]: 5.78 µM/min | Km [2]: 3170 µM | Vmax [2]: 5.49 µM/min | Km [3]: 1640 µM | Vmax [3]: 5.95 µM/min | Km [4]: 1250 µM | Vmax [4]: 6.58 µM/min | Km [5]: 1190 µM | Vmax [5]: 6.71 µM/min | Km [6]: 2810 µM | Vmax [6]: 5.41 µM/min
